From PubChem BioAssay
KCNK3 inh = human KCNK3 channel inhibitors, primary screen, CHO cells, FluxOR thallium flux, B-score. AID 602410, 2012. B-score at 10 µM. actives 0.84% (n = 340,000). FluxOR fluorescence; hits give low values. Potassium channel subfamily K member 3 (Homo sapiens), O14649;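 active means B-score under library mean minus 4 SD, starting fluorescence ratio at most library mean plus 5 SD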;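 further: more negative B-score means stronger inhibition of thallium flux through KCNK3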
KCNQ1 block = inhibitors of human KCNQ1 channel, primary screen, cell-based, thallium flux, high-throughput. CHO-K1 KCNQ1, FluxOR thallium flux fluorescence; hits give high values. B-score at 10 µM. actives 1.3% (n = 310,000). AID 2642, 2010;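 active means compounds whose thallium flux B-score, printed positive for inhibition, exceeds three library SD while starting fluorescence stays within three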;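 further: channel opened by potassium depolarization with thallium stimulus after 20 min compound exposure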
Target sequence (P51787 whole entry, looked up): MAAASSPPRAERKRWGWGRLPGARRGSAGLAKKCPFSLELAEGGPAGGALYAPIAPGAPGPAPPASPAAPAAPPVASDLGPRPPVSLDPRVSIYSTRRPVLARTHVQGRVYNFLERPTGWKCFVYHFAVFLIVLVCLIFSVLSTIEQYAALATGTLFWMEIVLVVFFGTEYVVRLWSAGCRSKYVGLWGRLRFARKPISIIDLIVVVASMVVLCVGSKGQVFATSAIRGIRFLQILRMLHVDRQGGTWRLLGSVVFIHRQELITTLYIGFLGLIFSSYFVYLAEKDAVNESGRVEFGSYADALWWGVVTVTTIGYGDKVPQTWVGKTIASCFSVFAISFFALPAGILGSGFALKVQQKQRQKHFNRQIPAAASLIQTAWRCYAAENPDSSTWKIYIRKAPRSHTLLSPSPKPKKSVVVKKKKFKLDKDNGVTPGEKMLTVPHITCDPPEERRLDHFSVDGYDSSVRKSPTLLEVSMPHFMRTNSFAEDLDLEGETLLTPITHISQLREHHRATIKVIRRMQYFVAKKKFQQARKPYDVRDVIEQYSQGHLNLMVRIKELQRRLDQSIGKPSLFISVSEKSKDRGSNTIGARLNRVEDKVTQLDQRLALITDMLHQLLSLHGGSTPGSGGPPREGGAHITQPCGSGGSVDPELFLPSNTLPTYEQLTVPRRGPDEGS
KCNQ1 pot = potentiators or activators of KCNQ1 channel, primary screen, cell-based, thallium flux, high-throughput; Potassium voltage-gated channel subfamily KQT member 1 (Homo sapiens), P51787; CHO-K1 KCNQ1, thallium flux FluxOR fluorescence; hits give high values; B-score at 10 µM; actives 0.35% (n = 310,000);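 active means fluorescence ratio B-score, a plate-corrected score, at least three library SD, with initial intensity B-score within 5 SD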
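Doses: Single concentration per compound, DMSO matched to controls | Test system: KCNQ1-transfected CHO-K1 cells | Timing: 90 min dye loading and 20 min compound exposure, both at room temperature | Measured by: Kinetic FluxOR thallium fluorescence, 10-s 1-Hz baseline, 110-s post-stimulus read | Medium: Assay buffer with matched DMSO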
KCNK9 inh = KCNK9 potassium channel inhibitors, primary screen, HEK293 cells, thallium flux. B-score at 10 µM. actives 1.2% (n = 310,000). FluxOR thallium flux fluorescence; hits give low values. Potassium channel subfamily K member 9 (Homo sapiens), Q9NPC2;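 active means ratio B-score over 3 SD below the library mean, with starting fluorescence within 5 SD of its mean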;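 further: negative B-score means less thallium flux so channel inhibition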
hERG rescue = hERG rescue from dofetilide block, primary screen, cell-based, CHO-hERG, FluxOR thallium flux, dofetilide IC70; activation (rescue from dofetilide block), less the hit threshold, % at 10 µM; Voltage-gated inwardly rectifying potassium channel KCNH2 (Homo sapiens), Q12809; dofetilide IC70 present; actives 0.51% (n = 310,000);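 active means activation above the mean of controls blocked by dofetilide plus 5 SD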;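 further: thallium influx through hERG after potassium depolarization seen as dye fluorescence rise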
KCNK9 block conf = KCNK9 potassium channel inhibitors, confirmation, HEK293 cells, thallium flux, duplicate; shares compounds with KCNK9 inh; FluxOR thallium flux fluorescence; inhibition, % at 10 µM; actives 43% (n = 4,900); AID 492992, 2010;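 active means thallium signal inhibited by more than 5 SD of the compound-free buffer control wells, on both duplicate plates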;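 further: 0% = assay buffer control wells without compound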
Kir21 sel = mouse Kir2.1 channel inhibition, confirmation, selectivity assay for KCNK9 modulator project, cell-based, HEK293, thallium flux; shares compounds with KCNK9 inh; inhibition, % at 10 µM; actives 4% (n = 4,900); Kir2.1 cells, FluxOR thallium flux fluorescence;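 active means thallium signal drop more than 5 SD beyond the mean of the no-compound control wells, seen in both duplicate plates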;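 further: signal is fluorescence rise after thallium addition divided by baseline fluorescence; plate controls were assay buffer only for no effect and full block by chlorpromazine control for full effect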
HEK293 Tl ctr = thallium flux in non-induced HEK293 cells, confirmation, counter-screen for KCNK9 inhibitor project, cell-based, second counter screen, non-induced KCNK9-HEK293. shares compounds with KCNK9 inh. inhibition, % at 10 µM. actives 40% (n = 4,900). FluxOR thallium flux;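 active means thallium signal drop beyond 5 SD of the untreated control mean, on both duplicate plates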;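 further: plate controls were buffer only IC0 wells for no effect and SID17386958 at its maximal inhibitory level for full effect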
The depositor's hits bear a star; i = inactive; x = no result given. This is a sample that favours compounds with a hit; in the whole collection about 3.1% have one here.

SMILES | KCNK3 inh | KCNQ1 block | KCNQ1 pot | KCNK9 inh | hERG rescue | KCNK9 block conf | Kir21 sel | HEK293 Tl ctr
O=[N+]([O-])c1c(C(Cl)Cl)nn(-c2ccc(Cl)cc2)c1N1CCCCC1 | i | i | i | i | -6 | i | i | i
Cc1ccc(C)c(Oc2cc(NN3CCCCC3)c([N+](=O)[O-])cc2[N+](=O)[O-])c1 | i | i | i | -11* | -8 | 32%* | i | i
O=C(O)c1cccc(N2C(=O)C3C4C=CC(C4=C(c4ccccc4)c4ccccc4)C3C2=O)c1 (centres undefined) | i | i | i | i | -11 | i | i | i
CCCCCCn1c(N2CCN(c3ccccc3)CC2)nc2c1c(=O)n(C)c(=O)n2C | i | i | i | -8.5* | -23 | 43%* | i | 40%*
Cc1cc(=O)oc2cc(OCC(=O)NC3CCCCC3)ccc12 | i | i | i | i | -4 | x | x | x
CN(CC(=O)Nc1ccccc1F)Cc1cccs1 | i | i | i | i | -5 | x | x | x
COC(=O)c1nc(NC(=S)NC(=O)c2cccs2)sc1C | i | i | i | i | -4 | x | x | x
Cc1nc(Br)c(Br)c(C)c1Br | i | i | i | i | -3 | x | x | x
O=c1c2sc3nc(N4CCOCC4)c4c(c3c2ncn1-c1ccccc1)CCCC4 | i | i | i | i | -9 | x | x | x
c1ccc(CCN(Cc2ccccc2)Cc2nc(C3CC3)no2)cc1 | i | i | i | -9.6* | -3 | i | i | 38%*
S=C(c1c[nH]c2ccc(Br)cc12)N1CCOCC1 | i | i | i | -8.7* | -10 | 50%* | i | i
Cc1c(OC(C)C(=O)NCc2ccncc2)ccc2c3c(c(=O)oc12)CCCC3 (centres undefined) | i | i | i | i | -10 | x | x | x
Cc1coc2c(C)c3oc(=O)c(CCC(=O)N4CCC(C(=O)NCCCC(=O)O)(c5ccccc5)CC4)c(C)c3cc12 | i | i | i | i | -7 | x | x | x
O=C(Cc1cccs1)Nc1ccc(-c2nnc(-c3ccccc3)o2)cc1 | i | i | i | i | -1 | x | x | x
CC(C)NC(=O)c1onc(CSc2ccc(Cl)cc2)c1C(=O)O | i | i | i | i | -7 | x | x | x
Cc1ccc(C)n1-n1cnc2sc(-c3ccccc3)cc2c1=O | i | i | i | -14* | -8 | 44%* | i | 26%*
CCOc1ccc(N(CC(=O)NC2CC3CCC2C3)S(=O)(=O)c2ccccc2)cc1 (centres undefined) | i | i | i | i | -3 | x | x | x
CC(C)CNC(=O)c1oc2ccccc2c1COc1ccccc1 | i | i | i | i | -9 | i | i | i
CC(=O)Oc1c(S(=O)(=O)c2ccccc2)c(C)nn1C(C)(C)C | i | i | i | i | -9 | x | x | x
COc1ccc(NC2CCCN(C(=O)CCOc3ccccc3)C2)cc1 (centres undefined) | i | i | i | i | -8 | i | i | i
CC1(C)C(C=C(Cl)Cl)C1C(=O)N/N=C/c1ccccc1F (centres undefined) | i | i | i | -9.5* | -13 | i | i | 27%*
CC1CN(C(=O)N2c3ccccc3Sc3ccccc32)C(C)CC1=O (centres undefined) | i | i | i | -8.1* | 5.3* | 30%* | i | 29%*
Cc1ccc(C(=O)N/C(=C\c2ccc3c(c2)OCO3)C(=O)Nc2ccc(C(=O)O)cc2)cc1 | i | i | i | i | -8 | x | x | x
O=C(CN1C(=O)NC2(CCCc3ccccc32)C1=O)NCc1cccs1 (centres undefined) | i | x | x | x | x | x | x | x
O=C(Nc1nc(-c2cccs2)cs1)c1cccc(S(=O)(=O)N2CCCCCC2)c1 | i | i | i | i | -10 | x | x | x
SMILES | KCNK3 inh | KCNQ1 block | KCNQ1 pot | KCNK9 inh | hERG rescue | KCNK9 block conf | Kir21 sel | HEK293 Tl ctr
COc1ccc(CN(C)CC(=O)NC(=O)NCc2ccccc2)c(OC)c1 | i | i | i | i | -5 | i | i | i
CCOc1cc(N2CCOCC2)c(OCC)cc1NC(=O)COC(=O)CCOc1cc(C)ccc1C | i | i | i | i | -17 | x | x | x
COc1ccccc1NC(=O)COC(=O)C1CC2CCCC(C1)C2=O (centres undefined) | i | x | x | x | x | x | x | x
CCOC(=O)Cn1c(=NC(=O)CSC(C)=O)sc2ccccc21 | i | i | i | -8.2* | -12 | 48%* | i | 40%*
CCN(CC(=O)Nc1ccc(NC(C)=O)cc1)C(=O)c1cccc(S(=O)(=O)N2c3ccccc3CC2C)c1 (centres undefined) | i | i | i | i | -11 | x | x | x
COc1ccc(CN(C)CC(O)COC(c2ccccc2)c2ccccc2)c(OC)c1OC (centres undefined) | i | i | i | i | -10 | x | x | x
COc1ccc(-c2cc(C(=O)N3CCN(C(c4ccccc4)c4ccccc4)CC3)no2)cc1 | i | i | i | i | -14 | x | x | x
O=C(Cn1ccc(NC(=O)OCc2ccccc2)nc1=O)NCCc1c[nH]c2ccccc12 | i | x | x | x | x | x | x | x
CN(CC(=O)Nc1ccc(Cl)cc1)C(=O)Cc1c(F)cccc1Cl | i | i | i | i | -10 | x | x | x
CC(C)(C)C(=O)Nc1ccc(C(=O)COC(=O)c2ccccn2)cc1 | i | x | x | x | x | x | x | x
